Reference: ChEMBL document CHEMBL1123965, “Substituted 1,3,4-thiadiazoles with anticonvulsant activity. 4. Amidines” (J Med Chem, 1988)

Legend:
[1] = The dose at which 50% of the mouse fell off the rotarod; assay type: ADME, organism-based; conditions: in vivo
Procedure, shortened: (§1)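 Male BKW mice (18–22 g), trained beforehand to stay on a 3-cm-diameter rod turning at 16 rpm; dosed po in 2% Tween 80/water and tested 1 h later. TD50 (dose at which half fall off) by probit analysis. Sedation, ataxia, loss of righting reflex and death noted by visual observation after oral dosing.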

Mus musculus [2] = test: Anticonvulsant activity in mouse maximal electroshock test 1 hr following p.o. administration.; assay type: functional; conditions: po
Procedure, shortened: (§2)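 Male BKW mice (LACA origin), 18–22 g; compound dissolved or suspended in 2% Tween 80 in distilled water, given po, tested 1 h later. Corneal electrodes delivered 4-ms pulses, 50 Hz, 80 V for 0.3 s. End point was block of hind limb tonic seizure; ED50 with limits from probit analysis (Bliss computerized method).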

Mus musculus [3] = test: Anticonvulsant activity in mouse maximal metrazole seizure test 1 hr following p.o. administration.; assay type: functional; conditions: po
Procedure, shortened: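 Male BKW mice (LACA origin), 18–22 g, dosed orally with compound in 2% Tween 80/distilled water (solution or suspension). Leptazol 120 mg/kg ip given 1 h after oral dose to provoke maximal seizures. ED50 with limits obtained by Bliss probit analysis.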

Mus musculus [4] = test: The dose at which 50% of the mouse fell off the rotarod; Sedative at 100 mg/kg; assay type: ADME, organism-based; parameters: dose 100 mg/kg; conditions: in vivo; procedure, shortened: as §1
Mus musculus [5] = test: Anticonvulsant activity in mice (1h after dosing, po) was determined by maximal electroshock test; assay type: functional; procedure, shortened: as §2
Mus musculus [6] = test: The dose at which 50% of the mouse fell off the rotarod; Toxic at 200 mg/kg; assay type: toxicity, organism-based; parameters: dose 200 mg/kg; conditions: in vivo; procedure, shortened: as §1
Mus musculus [7] = test: The dose at which 50% of the mouse fell off the rotarod; Sedative at 142 mg/kg; assay type: ADME, organism-based; parameters: dose 142 mg/kg; conditions: in vivo; procedure, shortened: as §1
Mus musculus [8] = species: Mus musculus; test: Lethal dose was determined; assay type: toxicity, organism-based; conditions: in vivo
Procedure, shortened: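 Male BKW mice (LACA origin, 18–22 g) were dosed orally with compound dissolved or suspended in 2% Tween 80 in distilled water. Before anticonvulsant testing, animals were observed visually for sedation, ataxia, loss of righting reflex and death. The value is reported in the rotorod column, which was read 1 h after oral dosing.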

With `CC(=N)Nc1nnc(-c2ccccc2C(F)(F)F)s1` as the molecule, how does the TD50 [1] read?
Its TD50 is roughly 80 mg/kg.

And the ED50 (Mus musculus [2])?
The ED50 was 18 mg/kg.

What about the ED50 (Mus musculus [3]) of the same molecule?
The ED50 was 19 mg/kg.

For `CC(=N)Nc1nnc(-c2ccccc2-c2ccccc2)s1`, which TD50 [1] is on record?
The TD50 was greater than 100 mg/kg.

Which results are given for `CCCC/N=C(/C)Nc1nnc(-c2ccccc2C)s1`?
TD50 [1]: > 100 mg/kg; ED50 (Mus musculus [2]): 48 mg/kg; ED50 (Mus musculus [3]): 46 mg/kg

What does the source list for `CC(=N)Nc1nnc(-c2ccccc2C)s1`?
TD50 (Mus musculus [4]): Sedative at 100 mg/kg; ED50 (Mus musculus [5]): 200 mg/kg; ED50 (Mus musculus [3]): 78 mg/kg

What does the source list for `CC(=N)Nc1nnc(Cc2ccccc2)s1`?
TD50 [1]: 200 mg/kg; ED50 (Mus musculus [2]): 31 mg/kg; ED50 (Mus musculus [3]): 50 mg/kg

Which results are given for `CCCC/N=C(\Nc1nnc(-c2ccccc2-c2ccccc2)s1)C(C)C`?
ED50 (Mus musculus [2]): > 200 mg/kg; ED50 (Mus musculus [3]): > 100 mg/kg

What does the source list for `C/C(=N/Cc1ccccc1)Nc1nnc(-c2ccccc2C)s1`?
TD50 [1]: > 200 mg/kg; ED50 (Mus musculus [2]): 86 mg/kg; ED50 (Mus musculus [3]): 102 mg/kg

With `Cc1ccccc1-c1nnc(C2=NCCN2)s1` as the molecule, how does the ED50 (Mus musculus [2]) read?
Its ED50 is greater than 100 mg/kg.

What about the ED50 (Mus musculus [3]) of the same molecule?
The ED50 was greater than 200 mg/kg.

For `CCCC/N=C(/C)Nc1nnc(-c2ccccc2-c2ccccc2)s1`, which TD50 [1] is on record?
Its TD50 is greater than 200 mg/kg.

What about the ED50 (Mus musculus [2]) of the same molecule?
Its ED50 is 121 mg/kg.

What about the ED50 (Mus musculus [3]) of the same molecule?
Its ED50 is 90 mg/kg.

Which TD50 (Mus musculus [6]) does the source give for `CCCC/N=C(\N)c1nnc(-c2ccccc2C)s1` here?
The TD50 was “Toxic at 200 mg/kg”.

What about the ED50 (Mus musculus [2]) of the same molecule?
Its ED50 is greater than 200 mg/kg.

What about the ED50 (Mus musculus [3]) of the same molecule?
The ED50 was roughly 142 mg/kg.

For `C/C(=N\c1nnc(-c2ccccc2C)s1)N1CCOCC1`, which TD50 (Mus musculus [7]) is on record?
Its TD50 is “Sedative at 142 mg/kg”.

What about the ED50 (Mus musculus [2]) of the same molecule?
The ED50 was 108 mg/kg.

What about the ED50 (Mus musculus [3]) of the same molecule?
The ED50 was 148 mg/kg.

With `c1ccc(-c2ccccc2-c2nnc(C3=NCCN3)s2)cc1` as the molecule, how does the ED50 (Mus musculus [2]) read?
The ED50 was 103 mg/kg.

And the ED50 (Mus musculus [3])?
The ED50 was 77 mg/kg.

What about the LD30 (Mus musculus [8]) of the same molecule?
Its LD30 is 200 mg/kg.

For `CCCC/N=C(/Cc1ccccc1)Nc1nnc(-c2ccccc2C(F)(F)F)s1`, which ED50 (Mus musculus [2]) is on record?
The ED50 was greater than 200 mg/kg.

What about the ED50 (Mus musculus [3]) of the same molecule?
Its ED50 is greater than 100 mg/kg.

What does the source list for `N=C(Cc1ccccc1)Nc1nnc(Cc2ccccc2)s1`?
TD50 [1]: > 500 mg/kg; ED50 (Mus musculus [2]): 86 mg/kg; ED50 (Mus musculus [3]): 45 mg/kg

For `CCCC(=N)Nc1nnc(-c2ccccc2C(F)(F)F)s1`, which TD50 [1] is on record?
The TD50 was 150 mg/kg.

What about the ED50 (Mus musculus [2]) of the same molecule?
Its ED50 is 63 mg/kg.

And the ED50 (Mus musculus [3])?
Its ED50 is 60 mg/kg.

With `Cc1ccccc1-c1nnc(/N=C/Nc2nnc(-c3ccccc3C)s2)s1` as the molecule, how does the ED50 (Mus musculus [2]) read?
The ED50 was greater than 200 mg/kg.

And the ED50 (Mus musculus [3])?
The ED50 was greater than 200 mg/kg.

Which results are given for `CCN(CC)/C(C)=N/c1nnc(-c2ccccc2C)s1`?
TD50 [1]: > 200 mg/kg; ED50 (Mus musculus [2]): 81 mg/kg; ED50 (Mus musculus [3]): 84 mg/kg

For `CCCC/N=C(/C)Nc1nnc(-c2ccccc2C(F)(F)F)s1`, which TD50 [1] is on record?
Its TD50 is roughly 70 mg/kg.

What about the ED50 (Mus musculus [2]) of the same molecule?
Its ED50 is 33 mg/kg.

And the ED50 (Mus musculus [3])?
The ED50 was 21 mg/kg.
